Source: ChEMBL document CHEMBL3856243, “Structure-Activity Relationships and Kinetic Studies of Peptidic Antagonists of CBX Chromodomains” (J Med Chem, 2016)
Activity calls are given as the source filed them. The calls are words filed in the database; no cut-off is given here. Square brackets hold non-standard residues; d marks the D form. Peptide text beside a SMILES is read from it. * marks the point of attachment. Benzoyl(4-tBu) = CC(C)(C)c1ccc(C(=O)*)cc1; Lys(Et2) = CCN(CC)CCCC[C@H](N)C(=O)O

Legend:
PC-3 = test: Antiproliferative activity against human PC3 cells assessed as reduction in cell count at 30 uM measured after 72 hrs by DAPI-staining based microscopic method; type: functional
In short: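 PC3 cells seeded at 400/well, adhered overnight, then given DMEM + 10% FBS with 30 µM compound or DMSO for 72 h; fixed in ice-cold methanol, rehydrated in PBS, nuclei stained with DAPI (0.05 µg/ml) and counted by high content microscopy; counts normalized to DMSO control (n ≥ 4).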

[1] = target: T1, Chromodomain Y-like protein 2 (Homo sapiens, UniProt Q8N8U2)
T1 sequence (Q8N8U2 whole entry): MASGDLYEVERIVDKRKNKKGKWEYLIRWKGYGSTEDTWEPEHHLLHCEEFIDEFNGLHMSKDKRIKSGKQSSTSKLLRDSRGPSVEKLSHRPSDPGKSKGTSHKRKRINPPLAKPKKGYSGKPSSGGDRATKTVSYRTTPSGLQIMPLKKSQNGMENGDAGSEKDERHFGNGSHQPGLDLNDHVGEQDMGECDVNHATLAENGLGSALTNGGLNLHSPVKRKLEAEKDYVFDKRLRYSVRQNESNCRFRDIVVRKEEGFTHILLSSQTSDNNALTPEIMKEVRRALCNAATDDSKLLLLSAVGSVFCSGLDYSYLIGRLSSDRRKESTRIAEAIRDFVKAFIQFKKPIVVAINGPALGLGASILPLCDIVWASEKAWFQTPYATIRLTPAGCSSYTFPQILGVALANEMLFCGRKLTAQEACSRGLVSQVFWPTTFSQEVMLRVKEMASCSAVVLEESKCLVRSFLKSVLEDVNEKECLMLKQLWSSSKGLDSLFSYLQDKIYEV

[2] = target: T2, Chromodomain Y-like protein (Homo sapiens, UniProt Q9Y232); test: Binding affinity to human N-terminal GST-tagged CDYL1b chromodomain (1 to 78 residues) expressed in Escherichia coli Rosetta BL21(DE3)pLysS by ITC method
T2 sequence (Q9Y232 whole entry): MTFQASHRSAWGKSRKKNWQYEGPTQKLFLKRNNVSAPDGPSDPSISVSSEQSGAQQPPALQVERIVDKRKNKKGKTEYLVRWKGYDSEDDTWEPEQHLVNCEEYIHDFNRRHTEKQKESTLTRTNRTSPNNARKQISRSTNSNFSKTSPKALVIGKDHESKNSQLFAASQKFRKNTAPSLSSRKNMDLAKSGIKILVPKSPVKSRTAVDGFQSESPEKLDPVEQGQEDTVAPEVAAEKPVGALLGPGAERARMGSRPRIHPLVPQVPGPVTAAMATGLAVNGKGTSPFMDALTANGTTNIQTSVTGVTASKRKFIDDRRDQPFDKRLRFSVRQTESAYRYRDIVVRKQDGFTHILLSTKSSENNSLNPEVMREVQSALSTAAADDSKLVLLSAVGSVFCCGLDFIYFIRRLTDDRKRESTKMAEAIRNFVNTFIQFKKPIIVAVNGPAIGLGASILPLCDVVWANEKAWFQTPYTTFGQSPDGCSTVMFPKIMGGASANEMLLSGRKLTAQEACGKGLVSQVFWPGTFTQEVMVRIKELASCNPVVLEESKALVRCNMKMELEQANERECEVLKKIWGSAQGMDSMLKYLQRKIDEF

[3] = target: T3, Testis-specific chromodomain protein Y 1 (Homo sapiens, UniProt Q9Y6F8); test: Binding affinity to human N-terminal GST-tagged CDY1 chromodomain (1 to 101 residues) expressed in Escherichia coli Rosetta BL21(DE3)pLysS by ITC method
T3 sequence (Q9Y6F8 whole entry): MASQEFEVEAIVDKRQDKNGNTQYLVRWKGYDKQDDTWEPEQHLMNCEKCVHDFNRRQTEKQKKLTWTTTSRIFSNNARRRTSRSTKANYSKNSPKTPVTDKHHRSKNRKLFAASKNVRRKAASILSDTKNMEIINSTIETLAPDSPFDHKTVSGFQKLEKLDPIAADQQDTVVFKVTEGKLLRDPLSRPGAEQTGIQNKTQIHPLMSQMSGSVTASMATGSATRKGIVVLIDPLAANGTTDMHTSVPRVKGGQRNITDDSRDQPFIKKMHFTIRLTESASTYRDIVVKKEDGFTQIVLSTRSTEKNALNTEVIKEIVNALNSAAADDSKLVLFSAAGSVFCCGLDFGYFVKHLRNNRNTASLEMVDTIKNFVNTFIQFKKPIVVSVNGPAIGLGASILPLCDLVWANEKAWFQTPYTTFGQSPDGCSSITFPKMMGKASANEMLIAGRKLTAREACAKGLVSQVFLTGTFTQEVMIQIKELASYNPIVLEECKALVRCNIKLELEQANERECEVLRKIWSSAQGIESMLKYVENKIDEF

[4] = target: T4, Chromobox protein homolog 8 (Homo sapiens, UniProt Q9HC52); test: Binding affinity to human N-terminal his-tagged CBX8 chromodomain (8 to 61 residues) expressed in Escherichia coli Rosetta BL21(DE3)pLysS by ITC method
T4 sequence (Q9HC52 whole entry): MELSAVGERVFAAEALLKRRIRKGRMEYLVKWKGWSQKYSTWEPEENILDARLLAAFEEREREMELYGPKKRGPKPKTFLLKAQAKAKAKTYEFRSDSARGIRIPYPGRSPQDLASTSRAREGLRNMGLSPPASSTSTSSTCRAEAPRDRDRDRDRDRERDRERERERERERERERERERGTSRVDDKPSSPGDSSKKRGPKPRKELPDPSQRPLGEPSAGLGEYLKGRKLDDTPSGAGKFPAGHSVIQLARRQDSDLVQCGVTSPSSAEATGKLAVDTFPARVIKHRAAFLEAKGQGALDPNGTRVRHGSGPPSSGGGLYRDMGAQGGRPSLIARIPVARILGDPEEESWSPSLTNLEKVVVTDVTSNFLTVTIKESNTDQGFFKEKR

[5] = target: T5, Chromobox protein homolog 6 (Homo sapiens, UniProt O95503); test: Binding affinity to human N-terminal his-tagged CBX6 chromodomain (8 to 65 residues) expressed in Escherichia coli Rosetta BL21(DE3)pLysS by ITC method
T5 sequence (O95503 whole entry): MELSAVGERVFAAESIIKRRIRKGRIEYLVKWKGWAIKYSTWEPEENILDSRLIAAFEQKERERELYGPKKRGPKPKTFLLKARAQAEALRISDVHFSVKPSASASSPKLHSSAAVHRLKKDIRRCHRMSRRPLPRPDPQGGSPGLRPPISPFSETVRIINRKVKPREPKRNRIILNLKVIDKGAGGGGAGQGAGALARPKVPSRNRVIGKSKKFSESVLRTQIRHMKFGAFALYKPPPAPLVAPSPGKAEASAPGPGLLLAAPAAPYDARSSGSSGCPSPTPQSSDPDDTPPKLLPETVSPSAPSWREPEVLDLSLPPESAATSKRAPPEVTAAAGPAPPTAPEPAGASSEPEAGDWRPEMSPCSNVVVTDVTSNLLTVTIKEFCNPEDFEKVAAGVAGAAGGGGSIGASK

[6] = target: T6, Chromobox protein homolog 2 (Homo sapiens, UniProt Q14781); test: Binding affinity to human N-terminal his-tagged CBX2 chromodomain (9 to 66 residues) expressed in Escherichia coli Rosetta BL21(DE3)pLysS by ITC method
T6 sequence (Q14781 whole entry): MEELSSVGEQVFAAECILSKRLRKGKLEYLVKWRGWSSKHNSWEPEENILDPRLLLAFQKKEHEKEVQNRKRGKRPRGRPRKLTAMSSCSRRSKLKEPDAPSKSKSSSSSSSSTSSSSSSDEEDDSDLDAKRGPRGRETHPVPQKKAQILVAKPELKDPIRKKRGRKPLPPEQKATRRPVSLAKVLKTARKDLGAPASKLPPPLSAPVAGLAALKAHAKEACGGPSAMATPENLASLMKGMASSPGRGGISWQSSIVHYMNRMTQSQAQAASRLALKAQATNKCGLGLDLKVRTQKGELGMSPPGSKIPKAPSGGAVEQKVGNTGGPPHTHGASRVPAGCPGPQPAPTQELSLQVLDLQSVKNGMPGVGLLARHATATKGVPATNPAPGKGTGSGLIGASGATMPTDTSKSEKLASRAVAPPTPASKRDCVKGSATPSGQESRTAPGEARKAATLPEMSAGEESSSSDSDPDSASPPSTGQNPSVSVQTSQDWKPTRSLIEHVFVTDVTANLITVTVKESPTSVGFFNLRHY

[7] = target: Chromobox protein homolog 5 (Homo sapiens, UniProt P45973); test: Binding affinity to CBX5 chromodomain (unknown origin) by ITC method
[8] = target: Chromobox protein homolog 1 (Homo sapiens, UniProt P83916); test: Binding affinity to CBX1 chromodomain (unknown origin) by ITC method
[9] = target: Chromobox protein homolog 3 (Homo sapiens, UniProt Q13185); test: Binding affinity to CBX3 chromodomain (unknown origin) by ITC method
Chain of Chromobox protein homolog 3 (Q13185 whole entry): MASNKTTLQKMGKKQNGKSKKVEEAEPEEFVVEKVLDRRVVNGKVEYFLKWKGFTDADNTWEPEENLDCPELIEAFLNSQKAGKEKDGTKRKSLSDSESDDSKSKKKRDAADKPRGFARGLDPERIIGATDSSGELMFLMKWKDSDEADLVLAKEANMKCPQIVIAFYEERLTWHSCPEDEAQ

Chain of Chromobox protein homolog 5 (P45973 whole entry): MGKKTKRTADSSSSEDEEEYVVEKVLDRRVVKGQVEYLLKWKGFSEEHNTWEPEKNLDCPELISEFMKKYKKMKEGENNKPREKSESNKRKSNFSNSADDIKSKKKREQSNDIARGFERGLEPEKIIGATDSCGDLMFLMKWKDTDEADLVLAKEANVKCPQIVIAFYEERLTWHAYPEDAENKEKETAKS
Chain of Chromobox protein homolog 1 (P83916 whole entry): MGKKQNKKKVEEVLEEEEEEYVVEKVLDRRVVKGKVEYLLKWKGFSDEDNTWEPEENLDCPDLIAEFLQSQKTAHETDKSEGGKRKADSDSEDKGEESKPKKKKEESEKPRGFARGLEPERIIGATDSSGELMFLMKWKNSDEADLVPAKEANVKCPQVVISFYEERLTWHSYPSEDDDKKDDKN

With `CCN(CC)CCCC[C@H](NC(=O)[C@H](CC(C)C)NC(=O)[C@H](C)NC(=O)[C@H](Cc1ccccc1)NC(=O)c1ccc(C(C)(C)C)cc1)C(=O)N[C@@H](CO)C(=O)OC` ({Benzoyl(4-tBu)}-FAL[Lys(Et2)]S-OMe) the Activity (PC-3) was “Active”, the Kd [1] was 0.85 µM and the Kd [2] was 0.91 µM. For the same compound, the Kd [3] was 6.3 µM, the Kd [4] was 1.2 µM and the Kd [5] was 0.61 µM. For the same compound, the Kd [6] was 1.8 µM, the Kd [7] was over 100 µM and the Kd [8] was over 100 µM. It also gave a Kd [9] of over 100 µM.
